test system: Malme-3M; assay: Growth inhibition of human Malme-3M cells at 10 uM incubated for 48 hrs by sulforhodamine B assay relative to control; assay type: functional; details: read-out: GI
Summary of the method: (§1)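 NCI one-dose screen. Cells grown in RPMI 1640 with 5% FBS and 2 mM L-glutamine, plated and incubated 24 h at 37 °C, 5% CO2. DMSO-dissolved drug added, then 48 h further incubation. Adherent cells fixed with cold TCA, suspension cells fixed after settling. Stained with 0.4% SRB, absorbance read at 515 nm. Reported as percent growth relative to no-drug control and time-zero cell number.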

Compound | inhibition of growth at 10 µM
COc1cc2nc(-c3ccc(Cl)cc3)cc(OCCN3CCOCC3)c2cc1OC | 3%

test system: TK-10; assay: Growth inhibition of human TK-10 cells at 10 uM incubated for 48 hrs by sulforhodamine B assay relative to control; assay type: functional; details: read-out: GI
Summary of the method: (§2)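 NCI one-dose screen across a 59-line panel. Cells were grown in RPMI 1640 with 5% FBS and 2 mM L-glutamine, plated and pre-incubated 24 h, then exposed to drug for 48 h at 37 °C, 5% CO2. Adherent cells were fixed with cold TCA (10% final), stained with 0.4% SRB in 1% acetic acid and read at 515 nm. Result is percent growth relative to no-drug control and time-zero cell count.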

Compound | inhibition of growth at 10 µM
COc1cc2nc(-c3ccc(Cl)cc3)cc(OCCN3CCOCC3)c2cc1OC | 3%

test system: MDA-MB-468; assay: Growth inhibition of human MDA-MB-468 cells at 10 uM incubated for 48 hrs by sulforhodamine B assay relative to control; assay type: functional; details: read-out: GI
Summary of the method: (§3)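 NCI-60 single-dose screen. Cells were grown in RPMI 1640 with 5% FBS and 2 mM L-glutamine and plated 24 h before drug addition. Compound was added at one concentration in DMSO-derived medium and incubated for 48 h at 37 °C in 5% CO2. Read-out was SRB protein stain at 515 nm. Result is percent growth versus the no-drug control and the time-zero cell count; values below 0 indicate lethality.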

Compound | inhibition of growth at 10 µM
COc1cc2nc(-c3ccc(Cl)cc3)cc(OCCN3CCOCC3)c2cc1OC | 3%

test system: OVCAR-5; assay: Growth inhibition of human OVCAR-5 cells at 10 uM incubated for 48 hrs by sulforhodamine B assay relative to control; assay type: functional; details: read-out: GI; summary of the method: as §1

Compound | inhibition of growth at 10 µM
COc1cc2nc(-c3ccc(Cl)cc3)cc(OCCN3CCOCC3)c2cc1OC | 3%

test system: HOP-92; assay: Growth inhibition of human HOP-92 cells at 10 uM incubated for 48 hrs by sulforhodamine B assay relative to control; assay type: functional; details: read-out: GI; summary of the method: as §3

Compound | inhibition of growth at 10 µM
COc1cc2nc(-c3ccc(Cl)cc3)cc(OCCN3CCOCC3)c2cc1OC | 3%

test system: EKVX; assay: Growth inhibition of human EKVX cells at 10 uM incubated for 48 hrs by sulforhodamine B assay relative to control; assay type: functional; details: read-out: GI; summary of the method: as §3

Compound | inhibition of growth at 10 µM
COc1cc2nc(-c3ccc(Cl)cc3)cc(OCCN3CCOCC3)c2cc1OC | 3%

test system: SW-620; assay: Growth inhibition of human SW-620 cells at 10 uM incubated for 48 hrs by sulforhodamine B assay relative to control; assay type: functional; details: read-out: GI; summary of the method: as §2

Compound | inhibition of growth at 10 µM
COc1cc2nc(-c3ccc(Cl)cc3)cc(OCCN3CCOCC3)c2cc1OC | 3%

test system: Hs-578T; assay: Growth inhibition of human HS-578T cells at 10 uM incubated for 48 hrs by sulforhodamine B assay relative to control; assay type: functional; details: read-out: GI; summary of the method: as §3

Compound | inhibition of growth at 10 µM
COc1cc2nc(-c3ccc(Cl)cc3)cc(OCCN3CCOCC3)c2cc1OC | 3%

test system: SNB-19; assay: Growth inhibition of human SNB-19 cells at 10 uM incubated for 48 hrs by sulforhodamine B assay relative to control; assay type: functional; details: read-out: GI; summary of the method: as §1

Compound | inhibition of growth at 10 µM
COc1cc2nc(-c3ccc(Cl)cc3)cc(OCCN3CCOCC3)c2cc1OC | 3%

test system: K562; assay: Growth inhibition of human K562 cells at 10 uM incubated for 48 hrs by sulforhodamine B assay relative to control; assay type: functional; details: read-out: GI; summary of the method: as §3

Compound | inhibition of growth at 10 µM
COc1cc2nc(-c3ccc(Cl)cc3)cc(OCCN3CCOCC3)c2cc1OC | 3%

test system: PC-3; assay: Growth inhibition of human PC-3 cells at 10 uM incubated for 48 hrs by sulforhodamine B assay relative to control; assay type: functional; details: read-out: GI; summary of the method: as §1

Compound | inhibition of growth at 10 µM
COc1cc2nc(-c3ccc(Cl)cc3)cc(OCCN3CCOCC3)c2cc1OC | 3%

test system: NCI/ADR-RES; assay: Growth inhibition of human NCI/ADR-RES cells at 10 uM incubated for 48 hrs by sulforhodamine B assay relative to control; assay type: functional; details: read-out: GI; summary of the method: as §1

Compound | inhibition of growth at 10 µM
COc1cc2nc(-c3ccc(Cl)cc3)cc(OCCN3CCOCC3)c2cc1OC | 3%

test system: SF-268; assay: Growth inhibition of human SF-268 cells at 10 uM incubated for 48 hrs by sulforhodamine B assay relative to control; assay type: functional; details: read-out: GI; summary of the method: as §1

Compound | inhibition of growth at 10 µM
COc1cc2nc(-c3ccc(Cl)cc3)cc(OCCN3CCOCC3)c2cc1OC | 3%

test system: OVCAR-8; assay: Growth inhibition of human OVCAR-8 cells at 10 uM incubated for 48 hrs by sulforhodamine B assay relative to control; assay type: functional; details: read-out: GI; summary of the method: as §1

Compound | inhibition of growth at 10 µM
COc1cc2nc(-c3ccc(Cl)cc3)cc(OCCN3CCOCC3)c2cc1OC | 3%

test system: HOP-62; assay: Growth inhibition of human HOP-62 cells at 10 uM incubated for 48 hrs by sulforhodamine B assay relative to control; assay type: functional; details: read-out: GI; summary of the method: as §3

Compound | inhibition of growth at 10 µM
COc1cc2nc(-c3ccc(Cl)cc3)cc(OCCN3CCOCC3)c2cc1OC | 3%

test system: SR; assay: Growth inhibition of human SR cells at 10 uM incubated for 48 hrs by sulforhodamine B assay relative to control; assay type: functional; details: read-out: GI; summary of the method: as §1

Compound | inhibition of growth at 10 µM
COc1cc2nc(-c3ccc(Cl)cc3)cc(OCCN3CCOCC3)c2cc1OC | 3%

test system: BT-549; assay: Growth inhibition of human BT-549 cells at 10 uM incubated for 48 hrs by sulforhodamine B assay relative to control; assay type: functional; details: read-out: GI; summary of the method: as §3

Compound | inhibition of growth at 10 µM
COc1cc2nc(-c3ccc(Cl)cc3)cc(OCCN3CCOCC3)c2cc1OC | 3%

test system: SK-MEL-28; assay: Growth inhibition of human SK-MEL-28 cells at 10 uM incubated for 48 hrs by sulforhodamine B assay relative to control; assay type: functional; details: read-out: GI; summary of the method: as §1

Compound | inhibition of growth at 10 µM
COc1cc2nc(-c3ccc(Cl)cc3)cc(OCCN3CCOCC3)c2cc1OC | 3%

test system: SK-MEL-5; assay: Growth inhibition of human SK-MEL-5 cells at 10 uM incubated for 48 hrs by sulforhodamine B assay relative to control; assay type: functional; details: read-out: GI; summary of the method: as §1

Compound | inhibition of growth at 10 µM
COc1cc2nc(-c3ccc(Cl)cc3)cc(OCCN3CCOCC3)c2cc1OC | 3%

test system: UACC-62; assay: Growth inhibition of human UACC-62 cells at 10 uM incubated for 48 hrs by sulforhodamine B assay relative to control; assay type: functional; details: read-out: GI; summary of the method: as §2

Compound | inhibition of growth at 10 µM
COc1cc2nc(-c3ccc(Cl)cc3)cc(OCCN3CCOCC3)c2cc1OC | 3%

test system: SK-MEL-2; assay: Growth inhibition of human SK-MEL-2 cells at 10 uM incubated for 48 hrs by sulforhodamine B assay relative to control; assay type: functional; details: read-out: GI; summary of the method: as §1

Compound | inhibition of growth at 10 µM
COc1cc2nc(-c3ccc(Cl)cc3)cc(OCCN3CCOCC3)c2cc1OC | 3%

test system: SN12C; assay: Growth inhibition of human SN12C cells at 10 uM incubated for 48 hrs by sulforhodamine B assay relative to control; assay type: functional; details: read-out: GI; summary of the method: as §1

Compound | inhibition of growth at 10 µM
COc1cc2nc(-c3ccc(Cl)cc3)cc(OCCN3CCOCC3)c2cc1OC | 3%

test system: KM12; assay: Growth inhibition of human KM12 cells at 10 uM incubated for 48 hrs by sulforhodamine B assay relative to control; assay type: functional; details: read-out: GI; summary of the method: as §3

Compound | inhibition of growth at 10 µM
COc1cc2nc(-c3ccc(Cl)cc3)cc(OCCN3CCOCC3)c2cc1OC | 3%

test system: T47D; assay: Growth inhibition of human T47D cells at 10 uM incubated for 48 hrs by sulforhodamine B assay relative to control; assay type: functional; details: read-out: GI; summary of the method: as §2

Compound | inhibition of growth at 10 µM
COc1cc2nc(-c3ccc(Cl)cc3)cc(OCCN3CCOCC3)c2cc1OC | 3%

test system: UACC-257; assay: Growth inhibition of human UACC-257 cells at 10 uM incubated for 48 hrs by sulforhodamine B assay relative to control; assay type: functional; details: read-out: GI; summary of the method: as §2

Compound | inhibition of growth at 10 µM
COc1cc2nc(-c3ccc(Cl)cc3)cc(OCCN3CCOCC3)c2cc1OC | 3%

test system: HL-60(TB); assay: Growth inhibition of human HL-60(TB) cells at 10 uM incubated for 48 hrs by sulforhodamine B assay relative to control; assay type: functional; details: read-out: GI
Summary of the method: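 NCI-60 one-dose screen: same culture, 48 h drug exposure and SRB read-out. Reported as percent growth relative to no-drug control and to time-zero cell number; 0–100 means growth inhibition, below 0 means lethality.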

Compound | inhibition of growth at 10 µM
COc1cc2nc(-c3ccc(Cl)cc3)cc(OCCN3CCOCC3)c2cc1OC | 3%

test system: NCI-H460; assay: Growth inhibition of human NCI-H460 cells at 10 uM incubated for 48 hrs by sulforhodamine B assay relative to control; assay type: functional; details: read-out: GI; summary of the method: as §1

Compound | inhibition of growth at 10 µM
COc1cc2nc(-c3ccc(Cl)cc3)cc(OCCN3CCOCC3)c2cc1OC | 3%

test system: NCI-H23; assay: Growth inhibition of human NCI-H23 cells at 10 uM incubated for 48 hrs by sulforhodamine B assay relative to control; assay type: functional; details: read-out: GI; summary of the method: as §1

Compound | inhibition of growth at 10 µM
COc1cc2nc(-c3ccc(Cl)cc3)cc(OCCN3CCOCC3)c2cc1OC | 3%

test system: MDA-MB-435; assay: Growth inhibition of human MDA-MB-435 cells at 10 uM incubated for 48 hrs by sulforhodamine B assay relative to control; assay type: functional; details: read-out: GI; summary of the method: as §3

Compound | inhibition of growth at 10 µM
COc1cc2nc(-c3ccc(Cl)cc3)cc(OCCN3CCOCC3)c2cc1OC | 3%

test system: SF-539; assay: Growth inhibition of human SF-539 cells at 10 uM incubated for 48 hrs by sulforhodamine B assay relative to control; assay type: functional; details: read-out: GI; summary of the method: as §1

Compound | inhibition of growth at 10 µM
COc1cc2nc(-c3ccc(Cl)cc3)cc(OCCN3CCOCC3)c2cc1OC | 3%

test system: NCI-H522; assay: Growth inhibition of human NCI-H522 cells at 10 uM incubated for 48 hrs by sulforhodamine B assay relative to control; assay type: functional; details: read-out: GI; summary of the method: as §1

Compound | inhibition of growth at 10 µM
COc1cc2nc(-c3ccc(Cl)cc3)cc(OCCN3CCOCC3)c2cc1OC | 3%

test system: OVCAR-3; assay: Growth inhibition of human OVCAR-3 cells at 10 uM incubated for 48 hrs by sulforhodamine B assay relative to control; assay type: functional; details: read-out: GI; summary of the method: as §1

Compound | inhibition of growth at 10 µM
COc1cc2nc(-c3ccc(Cl)cc3)cc(OCCN3CCOCC3)c2cc1OC | 3%

test system: NCI-H322M; assay: Growth inhibition of human NCI-H322M cells at 10 uM incubated for 48 hrs by sulforhodamine B assay relative to control; assay type: functional; details: read-out: GI; summary of the method: as §1

Compound | inhibition of growth at 10 µM
COc1cc2nc(-c3ccc(Cl)cc3)cc(OCCN3CCOCC3)c2cc1OC | 3%

test system: LOX IMVI; assay: Growth inhibition of human LOX IMVI cells at 10 uM incubated for 48 hrs by sulforhodamine B assay relative to control; assay type: functional; details: read-out: GI; summary of the method: as §3

Compound | inhibition of growth at 10 µM
COc1cc2nc(-c3ccc(Cl)cc3)cc(OCCN3CCOCC3)c2cc1OC | 3%

test system: SNB-75; assay: Growth inhibition of human SNB-75 cells at 10 uM incubated for 48 hrs by sulforhodamine B assay relative to control; assay type: functional; details: read-out: GI; summary of the method: as §1

Compound | inhibition of growth at 10 µM
COc1cc2nc(-c3ccc(Cl)cc3)cc(OCCN3CCOCC3)c2cc1OC | 3%

test system: OVCAR-4; assay: Growth inhibition of human OVCAR-4 cells at 10 uM incubated for 48 hrs by sulforhodamine B assay relative to control; assay type: functional; details: read-out: GI; summary of the method: as §1

Compound | inhibition of growth at 10 µM
COc1cc2nc(-c3ccc(Cl)cc3)cc(OCCN3CCOCC3)c2cc1OC | 3%

Reference: ChEMBL document CHEMBL4732237, “Discovery of 4-alkoxy-2-aryl-6,7-dimethoxyquinolines as a new class of topoisomerase I inhibitors endowed with potent in vitro anticancer activity” (2021)
